Fh CTSL1 inh: Fasciola hepatica cathepsin L1 inhibitors, primary screen, counter-screen for PFM18AAP inhibitor project, biochemical, QFRET, fluorogenic peptide substrate. recombinant F. hepatica cathepsin L1, Z-Leu-Arg-MCA fluorescence. inhibition, % at 5.96 µM. 300,000 compounds, 0.49% hits;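 active means inhibition above the mean of all tested compounds plus 3 SD, set per screening campaign, cut at about 17% in these data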;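 further: 0% = plate median of test compound wells and 100% = 1 µM Z-Phe-Ala-diazomethylketone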
GAA850 FXN act: FXN promoter activators, primary screen, cell-based, luciferase luminescence, HEK293 lucGAA850; activation, % at 6 µM; HEK293 lucGAA850 FXN promoter luciferase reporter, 24 h; percent of 10 µM SAHA response; 360,000 compounds, 0.56% hits;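 active means activation above the average of all compounds screened plus 3 SD, cutoff fixed separately per campaign, cut at about 7.5% in these data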;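 further: 0% = DMSO wells and 100% = 10 µM SAHA wells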
SENP1 inh: human SENP1 catalytic domain inhibitors, primary screen, biochemical, FRET, uHTS | Sentrin-specific protease 1 (Homo sapiens), Q9P0U3 | recombinant SENP1 catalytic domain, CyPet-SUMO1-YPet FRET cleavage | inhibition, % at 10 µM | 360,000 compounds, 0.21% hits;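 active means inhibition at least 30% at 10 µM, raw YFP signal under a set limit, fluorescence ratio 0.5 to 1.5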;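 further: 0% = enzyme with DMSO and 100% = no enzyme wells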
Target sequence (Q9P0U3 419-644 limits assumed): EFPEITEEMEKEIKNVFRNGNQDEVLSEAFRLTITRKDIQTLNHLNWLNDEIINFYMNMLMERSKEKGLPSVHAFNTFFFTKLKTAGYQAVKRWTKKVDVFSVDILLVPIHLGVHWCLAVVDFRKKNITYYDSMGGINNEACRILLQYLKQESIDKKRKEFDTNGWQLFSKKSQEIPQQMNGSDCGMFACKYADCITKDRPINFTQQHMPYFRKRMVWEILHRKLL
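Assay system: hSENP1 catalytic domain, recombinant. Amount: SENP1 enzyme, 20 pM final. Schedule: 50 min reaction, RT, dark. Technique: FRET, CFP and YFP emission. Control set: no-enzyme wells low, DMSO-plus-enzyme wells high control.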
HDAC3 inh: HDAC3 deacetylase inhibitors, primary screen, biochemical, fluorescence, cell-free homogeneous; AID 2718, 2010; recombinant HDAC3, fluorogenic peptide/trypsin coupled; Histone deacetylase 3 (Homo sapiens), O15379; 320,000 compounds, 0.15% hits; inhibition, % at 8.3 µM; in the data active means inhibition above about 26%, passing the limit was not always enough; inconclusive means no clear call, values can overlap the other calls
AHR act: AHR activators, primary screen, cell-based, luminescence, luciferase reporter, human; Aryl hydrocarbon receptor (Homo sapiens), P35869; AHR-responsive luciferase reporter cells; activation, % at 5 µM; 320,000 compounds, 2.5% hits; in the data active means activation above about 47%;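 further: 0% = vehicle wells and 100% = reference agonist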
M18AAP inhibitor: PfM18AAP inhibitors, malaria aminopeptidase, primary screen, biochemical, QFRET, recombinant enzyme. H-Glu-NHMec fluorogenic cleavage. inhibition, % at 7.35 µM. 290,000 compounds, 1.2% hits. AID 1822, 2009;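 active means inhibition above the campaign mean inhibition over all tested compounds plus 3 SD, cut at about 28% in these data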;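 further: 0% = plate median of test compound wells and 100% = 2 mM ZnCl2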
* marks the source's active call; other numbers are inactive results; ? = inconclusive; / = no result shown. Only some compounds are listed: those with a hit (about 4.2% of all), similar ones and a draw of the others.

SMILES	Fh CTSL1 inh	GAA850 FXN act	SENP1 inh	HDAC3 inh	AHR act	M18AAP inhibitor
Cn1c(O)c(N=Nc2ccccc2)c2ccccc21	-4	2	2	-1	55*	-1
O=c1c2ccccc2nc(COc2ccccc2)n1/N=C/c1c[nH]c2ccccc12	2	0	0	/	63*	2
Cc1cc(C)nc(/N=c2/ssnc2Cl)c1	22*	-1	5	3	14	29*
COc1ccc(O)c(-c2cc(-c3cccc(Br)c3)n[nH]2)c1	-3	3	-15	14	64*	6
COc1ccccc1CN1CC(C(=O)NCc2c(F)ccc(C)c2F)CCC1=O (stereo unspecified)	-2	2	2	0	8	5
CCc1ccc(CNc2ccc(O)cc2)cc1	105*	2	4	4	10	26
COCCCn1[nH]c2c3c(ccc2c1=O)C(=O)c1ccccc1C3=O	-1	-1	1	4	52*	-12
CNC(=S)N/N=C/c1c(Cl)cccc1Cl	4	2	-1	-2	-1	12
CCCNC(=O)Cn1c(=O)/c(=C/c2ccc(-c3cccc([N+](=O)[O-])c3)o2)s/c1=C\C(=O)C(C)(C)C	/	-1	-30	/	/	/
COc1ccc(C(=O)CN2CCN(S(=O)(=O)c3cccc([N+](=O)[O-])c3)CC2)cc1OC	4	1	-1	53*	1	-6
CCCCCc1cc(=O)oc2c(C(CCN3CCN(c4ccccc4)CC3)c3ccc4c(c3)OCO4)c(OC)cc(OC)c12 (stereo unspecified)	33*	2	2	-6	0	/
O=C(Nc1ccc(F)cc1)C1=CC(=O)N2CCN=C2S1	-2	/	/	10	7	29*
CCN(CC)c1ccc(-n2c(C)c(C(C)=O)c(C(C)=O)c2C)cc1	0	-2	-2	5	2	28*
Cc1ccc(N2C(=O)[C@@H]3[C@H](C2=O)C2c4ccccc4C=CN2[C@@H]3C(=O)c2ccco2)cc1 (stereo partly specified)	/	4	-25	/	/	12
CN(C)C(=O)N1CCN(S(=O)(=O)c2ccc3ccccc3c2)CC1	-2	1	1	0	0	-5
COc1cccc(-c2cc3c(-n4cccc4)ncnc3o2)c1	0	3	-33	7	56*	3
Cc1nn(-c2ccccc2)c2c1C(c1cccs1)C(C#N)=C(N)O2 (stereo unspecified)	0	3	-10	2	55*	13
O=[N+]([O-])c1ccc(C2CC(c3ccccc3)=Nc3ccccc3S2)cc1 (stereo unspecified)	-1	2	3	-8	15	32*
O=c1c2ccccc2c(C=Nc2cccc(O)c2)c(O)n1-c1ccc2c(c1)OCO2	7	-6	-104	-6	-4	-3
Cc1cc(SCC(=O)c2ccc(Cl)cc2)nc(=O)[nH]1	-3	2	-55	18	-4	8
COc1ccc(NC(=O)C2Cc3c(-c4ccc5c(c4)OCO5)ccnc3O2)cc1 (stereo unspecified)	/	-5	-1	/	/	/
COc1cc(SC)ccc1C(=O)Nc1ccccc1	1	4	2	1	12	0
O=C(CC(c1ccco1)C1CCCCC1=O)c1ccccc1 (stereo unspecified)	52*	3	0	0	-1	3
CC(C)N1CCC(NC(=O)Nc2ccc3c(c2)OCO3)CC1	3	3	0	-3	46	8
Cc1cc(=S)nc(-c2ccccn2)[nH]1	-3	1	-1	13	0	-13
COc1ccc(-c2cc(-c3ccccc3)nc(SCC(=O)Nc3nccs3)c2C#N)cc1	3	3	-9	-8	-1	-1
Cc1ccc(S(=O)(=O)N(C)c2ccc(C(=O)NCC(c3ccco3)N3CCCC3)cc2)cc1 (stereo unspecified)	/	-1	-3	/	/	/
